How the values were obtained:
Bone = assay: Drug uptake in bone of Wistar rat at 47 MBq, iv up to 90 mins by PET analysis; assay type: ADME, organism-based, Bone element; settings: in vivo, 1.5 h
Outline: (§1)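 Male Wistar rat under isoflurane given 47 MBq (0.8 nmol) [18F]-tracer via tail vein. Head scanned 0–90 min by list-mode PET, then CT. Blocking rat received 1 mg/kg haloperidol iv just before tracer (34 MBq). 2D-OSEM reconstruction with no attenuation correction. ROI analysis gives SUV (Bq/cm3 per injected Bq/g).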

Cerebellum [1] = assay: Drug uptake in cerebellum of Wistar rat at 47 MBq, iv up to 90 mins by PET analysis in presence of haloperidol; assay type: ADME, organism-based; settings: in vivo, 1.5 h
[2] = Drug uptake in olfactory of Wistar rat at 47 MBq, iv up to 90 mins by PET analysis in presence of haloperidol; assay type: ADME, organism-based; settings: in vivo, 1.5 h
Cerebral cortex [3] = assay: Drug uptake in cerebral cortex of Wistar rat at 47 MBq, iv up to 90 mins by PET analysis in presence of haloperidol; assay type: ADME, organism-based; settings: in vivo, 1.5 h
Cerebellum [4] = assay: Drug uptake in cerebellum of Wistar rat at 47 MBq, iv up to 90 mins by PET analysis; assay type: ADME, organism-based; settings: in vivo, 1.5 h; outline: as §1
[5] = Drug uptake in olfactory of Wistar rat at 47 MBq, iv up to 90 mins by PET analysis; assay type: ADME, organism-based; settings: in vivo, 1.5 h; outline: as §1
Cerebral cortex [6] = assay: Drug uptake in cerebral cortex of Wistar rat at 47 MBq, iv up to 90 mins by PET analysis; assay type: ADME, organism-based; settings: in vivo, 1.5 h; outline: as §1
Brain [7] = assay: Drug uptake in Wistar rat brain slices after 45 mins by autoradiography in presence of 0.9 uM of unlabelled 2-(3-(6,7-Dimethoxy-3,4-dihydroisoquinolin-2(1H)-yl)propyl)-5-(2-fluoroethoxy)-3,4-dihydroisoquinolin-1(2H)-one; assay type: ADME, tissue-based
Outline: (§2)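 Horizontal 20 µm cryosections of male Wistar rat brain, thawed 30 min, pre-incubated 10 min at 4 °C in 50 mM Tris-HCl pH 7.4. Incubated 45 min at rt with 9 nM [18F]-tracer in Tris-HCl/1% BSA (n = 4), alone or with blocker. Washed, air-dried, phosphor-imaged after 15 min exposure.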

Brain [8] = assay: Drug uptake in Wistar rat brain slices after 45 mins by autoradiography in presence of 90 uM of haloperidol; assay type: ADME, tissue-based; outline: as §2
Cerebellum [9] = assay: Drug uptake in Wistar rat cerebellum after 45 mins by autoradiography; assay type: ADME, tissue-based; outline: as §2
Cerebral cortex [10] = assay: Drug uptake in Wistar rat cerebral cortex after 45 mins by autoradiography; assay type: ADME, tissue-based; outline: as §2
Hippocampus = assay: Drug uptake in Wistar rat hippocampus after 45 mins by autoradiography; assay type: ADME, tissue-based; outline: as §2
[11] = Selectivity ratio of Ki for sigma 1 receptor in guinea pig brain membranes without cerebellum to Ki for sigma 2 receptor in Wistar Hannover rat liver membranes; assay type: cell membranes; settings: Membrane
[12] = Displacement of [3H]-DTG from sigma 2 receptor in Wistar Hannover rat liver membranes; assay type: cell membranes, Membrane
[13] = molecular target: Sigma non-opioid intracellular receptor 1 (Cavia porcellus, UniProt Q60492); assay: Displacement of (+)-[3H]-pentazocine from sigma 1 receptor in Dunkin guinea pig brain membranes without cerebellum; assay type: cell membranes, Membrane
[14] = molecular target: ATP-dependent translocase ABCB1 (Homo sapiens, UniProt P08183); assay: Activity at human MDR1 expressed in MDCK cells assessed as Calcein-AM uptake after 30 mins by fluorescence assay; assay type: ADME, cell-based
Outline: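 P-gp interaction measured with the Calcein-AM assay in MDCK-MDR1 cells, which overexpress P-gp.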

Caco-2 = assay: Efflux ratio of apparent permeability from apical to basolateral side over basolateral to apical side in human Caco2 cells at 1 to 100 uM after 120 mins; assay type: ADME, cell-based; settings: caco-2, 2 h
[15] = molecular target: T1, Adrenergic receptor alpha-1 (Rattus norvegicus, UniProt P15823+P23944+P43140); assay: Displacement of [3H]-prazosin from alpha1 adrenoceptor in Wistar Hannover rat cerebral cortex membranes after 50 mins; assay type: cell membranes, Membrane
T1 sequence (P15823 whole entry): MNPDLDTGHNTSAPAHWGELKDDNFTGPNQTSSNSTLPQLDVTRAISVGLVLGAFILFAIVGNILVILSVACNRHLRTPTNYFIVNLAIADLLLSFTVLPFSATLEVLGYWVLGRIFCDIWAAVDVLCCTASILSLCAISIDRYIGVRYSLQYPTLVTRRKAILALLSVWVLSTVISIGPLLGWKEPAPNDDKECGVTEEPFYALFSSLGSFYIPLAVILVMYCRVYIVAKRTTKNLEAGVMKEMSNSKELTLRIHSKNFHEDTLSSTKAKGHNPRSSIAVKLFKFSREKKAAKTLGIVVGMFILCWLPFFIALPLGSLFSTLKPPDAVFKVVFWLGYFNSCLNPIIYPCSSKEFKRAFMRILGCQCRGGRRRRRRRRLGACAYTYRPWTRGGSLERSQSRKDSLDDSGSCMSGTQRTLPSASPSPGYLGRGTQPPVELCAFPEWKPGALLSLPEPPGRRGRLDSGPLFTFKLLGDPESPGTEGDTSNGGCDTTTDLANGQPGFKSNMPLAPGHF
T1 sequence (P23944 whole entry): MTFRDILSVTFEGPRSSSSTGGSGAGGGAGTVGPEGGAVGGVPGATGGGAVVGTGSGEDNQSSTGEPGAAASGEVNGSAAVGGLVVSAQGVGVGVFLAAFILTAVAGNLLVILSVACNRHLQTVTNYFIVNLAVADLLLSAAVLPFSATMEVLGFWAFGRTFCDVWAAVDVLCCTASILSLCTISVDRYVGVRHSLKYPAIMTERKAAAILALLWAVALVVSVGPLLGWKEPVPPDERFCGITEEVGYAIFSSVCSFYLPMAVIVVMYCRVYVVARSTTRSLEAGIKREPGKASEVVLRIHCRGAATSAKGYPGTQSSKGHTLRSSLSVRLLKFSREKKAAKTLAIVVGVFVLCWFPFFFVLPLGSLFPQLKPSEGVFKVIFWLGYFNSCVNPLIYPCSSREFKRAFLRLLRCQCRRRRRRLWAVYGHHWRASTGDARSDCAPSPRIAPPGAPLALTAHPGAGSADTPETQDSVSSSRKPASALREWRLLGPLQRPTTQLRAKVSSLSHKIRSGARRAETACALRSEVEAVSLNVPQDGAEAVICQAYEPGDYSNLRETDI
T1 sequence (P43140 whole entry): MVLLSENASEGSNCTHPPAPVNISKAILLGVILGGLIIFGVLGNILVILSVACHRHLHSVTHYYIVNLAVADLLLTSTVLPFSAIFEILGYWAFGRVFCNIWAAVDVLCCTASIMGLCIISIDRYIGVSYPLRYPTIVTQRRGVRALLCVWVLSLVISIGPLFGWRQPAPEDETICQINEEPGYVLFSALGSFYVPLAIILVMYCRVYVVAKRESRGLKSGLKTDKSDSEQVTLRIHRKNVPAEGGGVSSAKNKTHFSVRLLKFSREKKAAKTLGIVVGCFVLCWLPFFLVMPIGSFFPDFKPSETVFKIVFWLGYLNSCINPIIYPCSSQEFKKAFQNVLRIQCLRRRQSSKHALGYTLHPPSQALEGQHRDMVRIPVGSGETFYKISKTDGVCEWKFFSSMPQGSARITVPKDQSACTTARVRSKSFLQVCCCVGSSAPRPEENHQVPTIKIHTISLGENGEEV
Outline: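 Rat cerebral cortex membranes ([…]) with 1 nM [3H]-prazosin in 50 mM Tris-HCl pH 7.4, 120 mM NaCl, 5 mM KCl, 5 mM CaCl2, 1 mM MgCl2, plus varied drug concentrations. Incubated 50 min at 25 °C, filtered on PEI-soaked GF/C. Nonspecific binding with 10 phentolamine.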

[16] = molecular target: T2, 5-hydroxytryptamine receptor 1A (Homo sapiens, UniProt P08908); assay: Displacement of [3H]-8-OH-DPAT from human recombinant 5-HT1A receptor expressed in HEK293-EBNA cells after 120 mins; assay type: cell-based
T2 sequence (P08908 whole entry): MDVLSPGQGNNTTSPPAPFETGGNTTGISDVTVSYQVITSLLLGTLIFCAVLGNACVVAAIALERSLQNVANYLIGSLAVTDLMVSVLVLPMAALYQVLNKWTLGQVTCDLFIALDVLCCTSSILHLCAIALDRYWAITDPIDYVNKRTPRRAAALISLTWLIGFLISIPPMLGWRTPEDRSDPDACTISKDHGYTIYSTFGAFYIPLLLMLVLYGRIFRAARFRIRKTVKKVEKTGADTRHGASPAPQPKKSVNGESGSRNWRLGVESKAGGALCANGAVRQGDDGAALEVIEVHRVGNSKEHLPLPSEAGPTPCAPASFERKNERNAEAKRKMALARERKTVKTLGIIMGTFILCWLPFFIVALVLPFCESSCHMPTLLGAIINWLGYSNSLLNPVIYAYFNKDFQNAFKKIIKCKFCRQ
Outline: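 HEK293-EBNA membranes ([…] protein) stably expressing human 5-HT1A, 1.0 nM [3H]-8-OH-DPAT, test compound 0.1 nM to 10 mM. Buffer 50 mM Tris-HCl pH 7.4, 5 mM MgSO4. Incubated 120 min at 37 °C, filtered on PEI-soaked GF/C. Nonspecific binding with 10 mM 5-HT.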

[17] = molecular target: 5-hydroxytryptamine receptor 7 (Homo sapiens, UniProt P34969); assay: Displacement of [3H]-5-CT from human recombinant 5-HT7 receptor expressed in CHO-K1 cells after 120 mins; assay type: cell-based
5-hydroxytryptamine receptor 7, sequence (P34969 whole entry): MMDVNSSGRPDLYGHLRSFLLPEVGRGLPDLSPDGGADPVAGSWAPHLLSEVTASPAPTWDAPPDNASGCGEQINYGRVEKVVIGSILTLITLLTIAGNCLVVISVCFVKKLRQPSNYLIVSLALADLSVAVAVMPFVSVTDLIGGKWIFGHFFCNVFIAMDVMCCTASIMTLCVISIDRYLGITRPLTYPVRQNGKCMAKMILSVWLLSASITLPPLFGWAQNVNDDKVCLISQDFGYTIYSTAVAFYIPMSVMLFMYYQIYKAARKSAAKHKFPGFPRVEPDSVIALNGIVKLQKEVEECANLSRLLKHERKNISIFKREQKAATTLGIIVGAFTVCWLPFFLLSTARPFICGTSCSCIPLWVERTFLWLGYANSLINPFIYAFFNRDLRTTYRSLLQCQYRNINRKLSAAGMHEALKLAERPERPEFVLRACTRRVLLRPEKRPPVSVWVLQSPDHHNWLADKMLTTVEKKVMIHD

Sigma non-opioid intracellular receptor 1, sequence (Q60492 whole entry): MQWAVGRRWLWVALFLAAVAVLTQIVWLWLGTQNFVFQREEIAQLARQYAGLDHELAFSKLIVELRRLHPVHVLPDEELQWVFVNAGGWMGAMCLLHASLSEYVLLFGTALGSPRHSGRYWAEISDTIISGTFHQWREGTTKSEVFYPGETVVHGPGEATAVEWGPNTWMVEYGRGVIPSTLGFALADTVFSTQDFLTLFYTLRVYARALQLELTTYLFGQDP
ATP-dependent translocase ABCB1, sequence (P08183 whole entry): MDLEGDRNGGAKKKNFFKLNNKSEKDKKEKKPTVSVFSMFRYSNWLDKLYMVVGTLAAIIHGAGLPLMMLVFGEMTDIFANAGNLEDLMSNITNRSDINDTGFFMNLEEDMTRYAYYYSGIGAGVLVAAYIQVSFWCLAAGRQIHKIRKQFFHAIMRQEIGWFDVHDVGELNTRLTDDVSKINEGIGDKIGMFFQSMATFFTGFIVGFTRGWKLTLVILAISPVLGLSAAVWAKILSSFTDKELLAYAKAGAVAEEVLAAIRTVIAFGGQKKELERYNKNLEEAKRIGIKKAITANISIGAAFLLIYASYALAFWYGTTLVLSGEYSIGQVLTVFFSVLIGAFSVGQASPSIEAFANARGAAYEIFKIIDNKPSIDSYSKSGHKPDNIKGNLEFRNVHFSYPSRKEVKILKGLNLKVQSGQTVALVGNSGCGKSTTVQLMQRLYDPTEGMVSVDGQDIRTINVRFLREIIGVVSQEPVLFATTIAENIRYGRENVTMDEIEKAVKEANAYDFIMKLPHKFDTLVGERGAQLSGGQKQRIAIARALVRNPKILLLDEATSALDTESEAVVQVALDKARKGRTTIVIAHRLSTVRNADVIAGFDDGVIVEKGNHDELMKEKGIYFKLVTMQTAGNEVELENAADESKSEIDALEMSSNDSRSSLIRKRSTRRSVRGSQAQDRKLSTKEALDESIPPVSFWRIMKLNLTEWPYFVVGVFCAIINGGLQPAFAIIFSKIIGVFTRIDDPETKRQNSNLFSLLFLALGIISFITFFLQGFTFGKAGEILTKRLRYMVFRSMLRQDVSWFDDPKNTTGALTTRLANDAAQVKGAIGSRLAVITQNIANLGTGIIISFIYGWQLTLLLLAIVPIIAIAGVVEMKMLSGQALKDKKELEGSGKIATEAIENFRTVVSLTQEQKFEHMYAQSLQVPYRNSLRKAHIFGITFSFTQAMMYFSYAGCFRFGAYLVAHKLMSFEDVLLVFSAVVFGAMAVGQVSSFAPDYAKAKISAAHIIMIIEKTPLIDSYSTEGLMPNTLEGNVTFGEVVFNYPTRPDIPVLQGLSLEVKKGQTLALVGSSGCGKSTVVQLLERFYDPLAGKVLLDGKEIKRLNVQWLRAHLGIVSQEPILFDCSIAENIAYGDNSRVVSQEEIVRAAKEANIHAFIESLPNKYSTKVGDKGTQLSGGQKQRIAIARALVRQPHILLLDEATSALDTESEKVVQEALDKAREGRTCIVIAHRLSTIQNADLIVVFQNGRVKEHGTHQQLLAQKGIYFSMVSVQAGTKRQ

COc1cc2c(cc1OC)CN(CCCN1CCc3c(OCC[18F])cccc3C1=O)CC2
Drug uptake (Bone): Not Active
Drug uptake (Cerebellum [1]): Not Active
Drug uptake [2]: Not Active
Drug uptake (Cerebral cortex [3]): Not Active
Drug uptake (Cerebellum [4]): Active
Drug uptake [5]: Active
Drug uptake (Cerebral cortex [6]): Active
Drug uptake (Brain [7]): Not Active
Drug uptake (Brain [8]): Not Active
Drug uptake (Cerebellum [9]): Active
Drug uptake (Cerebral cortex [10]): Active
Drug uptake (Hippocampus): Active

COc1ccc2c(c1)CCN(CCCN1CCc3cc(OC)c(OC)cc3C1)C2=O
Ratio Ki [11]: 70
Ki [12]: 5.74 nM
Ki [13]: 402 nM

COc1cc2c(cc1OC)CN(CC/C=C1\CCCc3c(OC)cccc31)CC2
EC50 [14]: 1100 nM

COc1cc2c(cc1OC)CN(CCCN1CCc3cc(F)ccc3C1=O)CC2
Ratio Ki [11]: 87
Ki [12]: 3.56 nM
Ki [13]: 311 nM

COc1cc2c(cc1OC)CN(CCCN1CCc3cc(OC)c(OC)cc3C1=O)CC2
Ratio Ki [11]: 127
Ki [12]: 20.1 nM
Ki [13]: 2570 nM

COc1cc2c(cc1OC)CN(CCCN1CCc3c(OC)cccc3C1=O)CC2
Ratio Ki [11]: 574
Ki [12]: 4.24 nM
Ki [13]: 2440 nM

COc1cc2c(cc1OC)CN(CCCN1CCc3c(OCCF)cccc3C1=O)CC2
Ratio (Caco-2): 2.58
EC50 [14]: 5000 nM
Ki [15]: 764 nM
Ki [16]: > 1000 nM
Ki [17]: > 1000 nM
Ratio Ki [11]: 330
Ki [12]: 9.24 nM
Ki [13]: 3100 nM

COc1cc2c(cc1OC)CN(CCCN1CCc3cccc(OC)c3C1=O)CC2
Ratio Ki [11]: 101
Ki [12]: 16.3 nM
Ki [13]: 1630 nM

Source: ChEMBL document CHEMBL2434886, “Development of 3,4-dihydroisoquinolin-1(2H)-one derivatives for the Positron Emission Tomography (PET) imaging of σ₂ receptors” (Eur J Med Chem, 2013)
